From PubChem BioAssay AID463077 (The Scripps Research Institute Molecular Screening Center, 2010)
Calls of active or inactive are those of the source.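 How the source made its calls: active means compounds whose half-inhibition concentration IC50 on CK1 delta kinase is at most 1 µM; inactive means the rest.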

Target: Casein kinase I isoform delta (Homo sapiens) (UniProt P48730)
Experiment: inhibition of casein kinase 1 delta activity – biochemical, radioactive 33P-ATP, purified kinase, powder samples, late-stage follow-up (AID 463077)
Settings: purified CK1d, 33P-ATP filter-binding, CK1tide
Outline: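 Evaluation: IC50 from radioactivity signal ratios plotted against compound concentration; Test system: purified human CK1d kinase; Reagent: 20 µM CK1tide with radiolabelled ATP; Times: kinase reaction run 120 min at room temperature; Buffer or medium: HEPES reaction buffer at pH 7.5, 1% DMSO; Detection: filter-binding measurement of 33P label incorporated into peptide.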

Chain of Casein kinase I isoform delta (Homo sapiens) (P48730 whole entry, looked up, canonical isoform): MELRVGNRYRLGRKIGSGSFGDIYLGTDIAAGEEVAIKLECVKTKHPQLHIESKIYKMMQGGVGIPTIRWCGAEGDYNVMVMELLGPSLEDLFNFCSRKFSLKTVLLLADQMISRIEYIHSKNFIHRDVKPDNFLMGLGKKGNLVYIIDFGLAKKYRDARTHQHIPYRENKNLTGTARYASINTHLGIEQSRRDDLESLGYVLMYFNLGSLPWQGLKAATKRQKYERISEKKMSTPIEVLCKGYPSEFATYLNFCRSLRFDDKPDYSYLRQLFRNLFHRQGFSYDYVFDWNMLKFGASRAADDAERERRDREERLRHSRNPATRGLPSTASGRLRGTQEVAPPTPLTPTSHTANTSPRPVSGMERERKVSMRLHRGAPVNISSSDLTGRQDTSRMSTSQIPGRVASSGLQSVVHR

| IC50 | SMILES |
| --- | --- |
| 0.129 µM | c1ccc2cc3[nH]c(CNc4nc(N5CCOCC5)nc5c4ncn5-c4ccsc4)nc3cc2c1 |
| inactive | Cc1ccnc(NC(=O)CCCOc2cc(=O)n(C)c3ccccc23)c1 |
| 0.161 µM | c1ccc2[nH]c(CNc3nc(N4CCOCC4)nc4c3ncn4-c3ccsc3)nc2c1 |
| 0.011 µM | N#Cc1ccc2nc(CNc3nc(N4CCOCC4)nc4c3ncn4-c3ccsc3)[nH]c2c1 |
| 0.05 µM | Fc1ccc2nc(CNc3nc(N4CCOCC4)nc4c3ncn4-c3ccsc3)[nH]c2c1 |
| 0.815 µM | CC(C)n1cnc2c(NCc3nc4c([N+](=O)[O-])cccc4[nH]3)nc(N3CCOCC3)nc21 |
| 0.128 µM | FC(F)(F)c1cccc2[nH]c(CNc3nc(N4CCOCC4)nc4c3ncn4-c3ccsc3)nc12 |
| 0.361 µM | CCOC(=O)c1cccc2[nH]c(CNc3nc(N4CCOCC4)nc4c3ncn4-c3ccsc3)nc12 |
| 0.021 µM | O=[N+]([O-])c1ccc2nc(CNc3nc(N4CCOCC4)nc4c3ncn4-c3ccsc3)[nH]c2c1 |
| 0.049 µM | O=[N+]([O-])c1cccc2[nH]c(CNc3nc(N4CCOCC4)nc4c3ncn4-c3ccsc3)nc12 |
| 0.013 µM | FC(F)(F)c1ccc2nc(CNc3nc(N4CCOCC4)nc4c3ncn4-c3ccsc3)[nH]c2c1 |
| 0.105 µM | Clc1ccc2nc(CNc3nc(N4CCOCC4)nc4c3ncn4-c3ccsc3)[nH]c2c1 |
| 0.017 µM | COc1ccc2nc(CNc3nc(N4CCOCC4)nc4c3ncn4-c3ccsc3)[nH]c2c1 |
